Activity calls are given as the source filed them. No cut-off for these calls is given here.
Experiments:
M21 = assay: Antiproliferative activity against human M21 cells after 48 hrs; type: functional, cell-based; conditions: M21, 48 h
Procedure, shortened: (§1)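 TCA fixation, sulforhodamine B stain, absorbance 585 nm minus day-of-treatment background plate; inhibition vs DMSO control; at least triplicate; IC50 accepted if within-experiment variability under 10%.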

MCF7 = assay: Antiproliferative activity against human MCF7 cells after 48 hrs; type: functional, cell-based; conditions: MCF7, 48 h; procedure, shortened: as §1
HT-29 = assay: Antiproliferative activity against human HT-29 cells after 48 hrs; type: functional, cell-based; conditions: HT-29, 48 h; procedure, shortened: as §1
[1] = molecular target: Tubulin beta (Homo sapiens) (UniProt P68371+Q9H4B7+Q13509+P04350+Q3ZCM7+P07437+Q13885+Q9BVA1+Q9BUF5+A6NNZ2); assay: inhibition of beta tubulin acylation in human M21 cells assessed as beta-tubulin band migration by Western blotting; type: cell-based
Procedure, shortened: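 Floating plus adherent cells pooled, lysed in Laemmli buffer, 10% SDS-PAGE, nitrocellulose; blocked in TBS pH 7.4 with 5% milk/0.1% Tween 20, probed with monoclonal anti-β-tubulin 1:500 then peroxidase anti-mouse 1:2500.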

SMILES	IC50 (MCF7) [µM]	IC50 (HT-29) [µM]	Activity [1]	IC50 (M21) [µM]
CCCCCc1cccc(NC(=O)NCC)c1	67	16	–	36
CC(=O)CCCCc1cccc(NC(=O)CCCCl)c1	> 100	> 100	–	> 100
C=CC(=O)Nc1cccc(CCCCC(C)=O)c1	99	29	–	33
CCNC(=O)Nc1cccc(CCCCCO)c1	> 100	> 100	–	> 100
CCCCCc1cccc(NC(=O)CCCCl)c1	> 100	> 100	–	> 100
CCNC(=O)NCc1ccc(C(C)(C)C)cc1	> 100	> 100	–	> 100
CCNC(=O)Nc1cccc(CCCCCOC)c1	> 100	> 100	–	> 100
O=C(CCCCl)Nc1cccc(CCCCCO)c1	> 100	> 100	–	> 100
CC(C)(C)c1ccc(CNC(=O)CCCCl)cc1	92	72	–	69
O=C(NCCCCl)Nc1cccc(CCCCCO)c1	> 100	19	–	35
O=C(CCCl)Nc1cccc(CCCCCO)c1	> 100	> 100	–	> 100
COCCCCCc1cccc(NC(=O)CCCCl)c1	> 100	> 100	–	> 100
O=C(CCCCl)Nc1ccc(I)cc1	> 100	> 100	–	> 100
CCNC(=O)Nc1cccc(CCCCC(C)=O)c1	> 100	40	–	> 100
C=CC(=O)Nc1cccc(CCCCCOC)c1	> 100	40	–	48
CC(=O)CCCCc1cccc(NC(=O)NCCCCl)c1	71	41	–	36
CC(=O)CCCCc1cccc(NC(=O)CCCl)c1	> 100	> 100	–	> 100
O=C(CCl)Nc1ccc(I)cc1	6.2	9.7	inactive	5.1
CC(C)(C)c1ccc(NC(=O)CCCCl)cc1	> 100	> 100	–	> 100
O=C(NCCCCl)Nc1ccc(I)cc1	> 100	90	–	> 100
COCCCCCc1cccc(NC(=O)CCCl)c1	> 100	> 100	–	> 100
C=CC(=O)Nc1cccc(CCCCCO)c1	> 100	> 100	–	98
CCNC(=O)Nc1ccc(I)cc1	> 100	> 100	–	> 100
C=CC(=O)NCc1ccc(C(C)(C)C)cc1	> 100	> 100	–	72
CC(C)(C)c1ccc(CNC(=O)CCCl)cc1	67	87	–	> 100

Continued, in another order:

IC50 (MCF7) [µM]	IC50 (HT-29) [µM]	Activity [1]	SMILES	IC50 (M21) [µM]
5.7	12	inactive	CCCCCc1cccc(NC(=O)CCl)c1	1.4
2	6.5	–	CC(C)(C)c1ccc(NC(=O)NC(=O)CCl)cc1	1.4
5.7	10	inactive	O=C(CCl)NC(=O)Nc1cccc(CCCCCO)c1	4.6
49	88	–	CC(C)(C)c1ccc(NC(=O)CCCl)cc1	74
17	15	inactive	C=CC(=O)Nc1ccc(I)cc1	11
4.9	11	–	O=C(CCl)NC(=O)Nc1ccc(I)cc1	8.1
5.4	15	inactive	CC(C)(C)c1ccc(NC(=O)CCl)cc1	5.4
12	13	inactive	COCCCCCc1cccc(NC(=O)CCl)c1	6.9
26	18	inactive	O=C(CCCl)Nc1ccc(I)cc1	20
26	28	–	CCCCCc1cccc(NC(=O)NCCCCl)c1	24
50	56	–	COCCCCCc1cccc(NC(=O)NCCCCl)c1	51
49	31	–	C=CC(=O)Nc1cccc(CCCCC)c1	27
17	19	–	CC(C)(C)c1ccc(CNC(=O)NCCCCl)cc1	11
6.1	10	inactive	COCCCCCc1cccc(NC(=O)NC(=O)CCl)c1	4.2
8.3	8.4	inactive	CCCCCc1cccc(NC(=O)NC(=O)CCl)c1	3.5
29	24	inactive	C=CC(=O)Nc1ccc(C(C)(C)C)cc1	22
49	28	–	CC(C)(C)c1ccc(NC(=O)NCCCCl)cc1	35
23	18	inactive	CC(C)(C)c1ccc(CNC(=O)CCl)cc1	16
54	46	–	CCCCCc1cccc(NC(=O)CCCl)c1	54
2.8	7.1	inactive	CC(C)(C)c1ccc(CNC(=O)NC(=O)CCl)cc1	2.4

— ChEMBL document CHEMBL1177866, “Synthesis, antiproliferative activity evaluation and structure-activity relationships of novel aromatic urea and amide analogues of N-phenyl-N'-(2-chloroethyl)ureas” (Eur J Med Chem, 2010)
